This excerpt belongs to a sample that is enriched for hits.
pCIP destab – compounds decreasing mouse p/CIP protein stability; Q05BA5; F442A p/CIP-EGFP cells, EGFP fluorescence, 16 h; decrease of EGFP signal, % at 10 µM; 0.01% of 290,000 active; AID 1984;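 active means EGFP signal decrease of at least 30% at 10 µM or well 3 SD below plate mean, unless failing retest; inactive means the rest, including hits failing retest or dose response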
CHOP inhibitor – CHOP inhibition in unfolded protein response; AID 2732; CHO-K1 CHOP-promoter luciferase, tunicamycin-induced, 15-18 h; inhibition, % at 10 µM; 3.8% of 220,000 active;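 active means compounds that reduced the stress-induced luciferase reporter signal by more than about 70% of percent inhibition, limit read from the data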;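 further: 0% = tunicamycin plus vehicle and 100% = wells without tunicamycin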
B2AR ag – agonists of human beta-2 adrenergic receptor inducing internalization | Am2.2-beta2AR cells, FAP receptor internalization, flow cytometry | 0.43% of 340,000 active | response, % (concentration not given with the values) | P07550;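 active means response above a set limit, near 3 SD of response in nonfluorescent compounds, cut at about 42% in these data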
CHOP UPR activ – activators of apoptotic arm of unfolded protein response (CHOP). 0.34% of 330,000 active. CHO-CHOP luciferase reporter, UPR activation, luminescence; percent of tunicamycin response over DMSO baseline. activation, % at 10 µM. AID 449763;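 active means at 10 µM dose, activation of 40% or more, normalized to positive control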;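 further: 100% = tunicamycin at 10 µg/mL and 0% = DMSO alone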
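System: CHO CHOP reporter cells. Amount: 500 cells per well. Buffer or medium: F12 medium, 10% FBS. Compound dosing: one dose, 10 µM in 0.5% DMSO. Incubation: 6 h compound exposure at 37 °C after overnight seeding. Technique: Steady-Glo luciferase luminescence. Benchmarks: tunicamycin and DMSO controls.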
XBP1 UPR activ – adaptive UPR (XBP1) activation; CHO-XBP1 luciferase reporter, IRE1-XBP1 UPR activation, luminescence; percent of tunicamycin response, DMSO as zero; activation, % at 20 µM; 0.33% of 330,000 active; AID 463104;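 active means versus positive control, 20 µM dose yields 30% or more activation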;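 further: 100% = tunicamycin at 10 µg/mL and 0% = DMSO only wells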
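Assay system: IRE1-XBP1 luciferase reporter CHO line. Input: 1000 cells/well. Buffer or medium: F12 with 10% serum. Doses: 20 µM, 1% DMSO. Times: overnight seeding at 37 °C, 6 h compound treatment at 37 °C. Technique: Steady-Glo luciferase glow luminescence, 10 min after reagent addition.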
Dynein cargo inh – dynein cargo transport inhibition | 3617.4 mouse cells, GR-EGFP nuclear translocation imaging; test concentration mostly 20 µM; stimulated with dexamethasone, 1 µM; active compounds read low | z-score, hits read low | 0.47% of 220,000 active | AID 1381;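 active means plate z-score of nuclear minus cytoplasmic receptor signal below a set negative limit, without overly bright fluorescence or cell loss, cut at about -3.5 in these data, passing the limit was not always enough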;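 further: z-score of nuclear minus cytoplasmic ring GR-EGFP intensity difference per well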
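medium = tetracycline-free induction medium containing charcoal-stripped FBS | probe or stimulus = dexamethasone, 1.0 µM final | timing = 48 h induction, then 1 h compound, then 30 min agonist, 37 °C | detection = automated 10x imaging of fixed Hoechst-stained cells | read-out basis = nuclear versus cytoplasmic GR-EGFP signal, averaged per well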
* hit, by the source's call; . = not tested or not shown.

SMILES	pCIP destab	CHOP inhibitor	B2AR ag	CHOP UPR activ	XBP1 UPR activ	Dynein cargo inh
CCCCOc1ccc(S(=O)(=O)N2CCCCCC2)cc1	-5.1	91.0*	-11.0	0.4	-0.7	0.192
O=C(COc1ccc([N+](=O)[O-])cc1)NNC(=O)c1cccs1	4.4	3.1	12.7	1.7	-1.0	0.511
CCN(CCNCC(O)COCc1ccc(Cl)cc1)c1cccc(C)c1 (stereo unspecified)	12.4	83.4*	23.9	1.4	1.0	0.682
COc1ccc(-c2nn(-c3ccccc3)cc2C(=O)OCC(=O)c2ccc(C)c([N+](=O)[O-])c2)cc1	1.5	87.4*	-17.2	13.4	3.1	-0.172
Nc1ccccc1NC(=O)c1ccccc1	-18.4	19.2	11.5	1.4	3.7	0.0855
COc1ccc(CC(=O)Nc2nn(C)c3nc4c(C)cccc4cc23)cc1	-3.3	80.6*	-5.6	1.5	3.3	-0.223
CC(C)CCn1c(Oc2ccc(Cl)cc2)nc2c1c(=O)n(C)c(=O)n2C	-3.7	76.5*	40.2	4.8	-3.2	-1.04
CN(C)c1ccc(C2Nc3ccccc3C(=O)N2NS(C)(=O)=O)cc1 (stereo unspecified)	-4.6	.	0.7	1.7	1.3	.
Cc1ccc2c(C)c(C(=O)N3CCC(O)(c4ccccc4)CC3)oc2c1C	-1.4	.	-11.4	-0.4	0.6	.
CCN(CC(=O)NCc1ccc(F)cc1)C(=O)COc1ccccc1[N+](=O)[O-]	.	.	4.8	-0.4	-3.4	.
Cc1cc(C)c(C)c(C(=O)CSc2nnc(-c3ccc4[nH]c(C)c(C)c4c3)o2)c1C	-8.4	70.9*	6.5	-0.6	-1.5	0.167
CC(C)(C)c1nc2sc3c(c2c(=O)o1)CCCC3	-1.8	79.2*	2.7	0.0	0.8	2.35
CC1CCc2nc(NC(=O)c3ccco3)sc2C1 (stereo unspecified)	0.6	70.6*	-2.9	-7.0	-6.9	2.25
COc1ccccc1-c1c(-c2ccc(OCC(=O)NN)cc2O)n[nH]c1C(F)(F)F	-4.5	-1.8	3.0	0.2	-1.6	0.357
O=C(Nc1cc(C(F)(F)F)ccc1N1CCOCC1)c1n[nH]c(=O)c2ccccc12	-8.0	78.3*	2.5	1.6	4.3	0.448
CCn1ccnc1CN(C)Cc1cn(-c2ccc(C)cc2)nc1-c1ccc(F)cc1	-0.6	75.3*	1.5	1.8	-0.2	-0.815
COc1cc(/C=C2\SC(=Nc3ccccc3)N(CCc3c[nH]c4ccccc34)C2=O)ccc1OC(C)C(=O)O (stereo unspecified)	-7.1	-13.8	19.1	-2.0	-0.9	0.525
COCCN(C(=O)COC(=O)c1c(NC(C)=O)sc(C)c1C)c1c(N)n(Cc2ccccc2)c(=O)[nH]c1=O	.	.	2.8	1.1	-2.0	.
CCCn1nnnc1SCC(=O)c1ccc2c(c1)OCCO2	-19.6	85.1*	-1.2	2.3	-2.6	-0.144
C=CCCC(=O)Nc1nc(C)c(-c2csc(Nc3cc(OC)ccc3OC)n2)s1	8.4	75.3*	19.6	0.1	1.8	-0.61
Cc1ccccc1CSCC(=O)c1c(N)n(CC(C)C)c(=O)n(C)c1=O	-2.9	81.1*	5.3	1.0	-3.8	-0.587
Cc1ccc(CNC(=O)C2CCCN2C(=O)Nc2cccc(Cl)c2)cc1 (stereo unspecified)	0.7	.	-2.4	-2.6	-4.1	.
Cc1cccc(OC(=O)Cn2c(C(F)(F)F)nc3ccccc32)c1	-9.4	5.2	2.9	-1.7	-2.0	-0.398
c1ccc(-c2nc(NCc3ccco3)c3oc4ccccc4c3n2)cc1	4.8	92.4*	-3.0	-0.3	0.5	-1.07
CN1C(=O)C(C)(C)c2cc(S(=O)(=O)NCC3CCC(C(=O)NCc4ccc(F)cc4)CC3)ccc21 (stereo unspecified)	-3.8	.	-7.3	0.6	-3.3	.
CCC(C)c1ccccc1NC(=O)CN1CCN(C/C=C/c2ccccc2)CC1 (stereo unspecified)	-0.2	75.0*	17.6	-2.1	-1.4	-0.89

Compound activity as filed in PubChem BioAssay.
